Screening results deposited in PubChem BioAssay by several laboratories.
Hits are enriched below; roughly 1.8% of the tested compounds scored in any of these assays.
Dynein transport: dynein cargo transport inhibition; 3617.4 mouse cells, GR-EGFP nuclear translocation imaging; test concentration mostly 20 µM; stimulated with dexamethasone, 1 µM; hits give low values; z-score, hits read low; 0.47% of 220,000 active; AID 1381;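 active = plate z-score of nuclear minus cytoplasmic receptor signal below a set negative limit, without overly bright fluorescence or cell loss, cut at about -3.5 in these data, passing the limit was not always enough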;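 also: z-score of nuclear minus cytoplasmic ring GR-EGFP intensity difference per well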
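medium = tetracycline-free induction medium containing charcoal-stripped FBS | probe or stimulus = dexamethasone, 1.0 µM final | timing = 48 h induction, then 1 h compound, then 30 min agonist, 37 °C | detection = automated 10x imaging of fixed Hoechst-stained cells | read-out basis = nuclear versus cytoplasmic GR-EGFP signal, averaged per well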
Autophagy HCS: modulators of autophagy; MEF GFP-LC3 puncta imaging; test concentration mostly 10 µM; calls only at 10 µM (by protocol); 0.98% of 190,000 active;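 active = percentage of spot-positive cells more than 3 SD above its plate mean, without a fluorescence outlier flag or 80% toxicity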;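 also: spot-positive cell cutoff set from DMSO-treated cells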
zVAD death inh: blocks zVAD induced death of L929 cells. L929 zVAD necroptosis rescue, ATP luminescence, 24 h; with zVAD 60 µM. viability rescue, % at 10 µM. 0.38% of 220,000 active. AID 1377;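 active = activation, scaled between plate controls, above about 75%, limit read from the data; inactive = activation under that limit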;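 also: 0% = zVAD with DMSO and 100% = DMSO alone without zVAD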
TNF necrop inh: blocks TNF-alpha induced death of Jurkat FADD-/- cells | Jurkat FADD-/- TNF necroptosis rescue, ATP luminescence, 24 h; 0 = TNF only, 100 = no-TNF cells | activation (protection from cell death), % at 10 µM | 0.068% of 220,000 active | AID 463075;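 active = activation, meaning protection from cell death, of at least 50% relative to plate controls; inactive = activation below 50%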;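 also: necroptosis triggered by 40 ng/mL TNF-alpha added together with compound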
MDM2 E3 inh: inhibitors of human Mdm2 E3 ubiquitin ligase. cell-based MDM2 ubiquitination luciferase reporter, 2 h; 0 = plate control, 100 = twice control, blank-subtracted. signal enhancement, % at 5 µM. AID 1230. Q00987. 0.11% of 210,000 active;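 active = signal enhancement of 30% or more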;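 also: luminescence tracks abundance of the self-degrading MDM2-luciferase fusion protein; higher signal means inhibition of MDM2 E3 ligase activity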
Target sequence (Q00987 whole entry, looked up, the tested form may be a part): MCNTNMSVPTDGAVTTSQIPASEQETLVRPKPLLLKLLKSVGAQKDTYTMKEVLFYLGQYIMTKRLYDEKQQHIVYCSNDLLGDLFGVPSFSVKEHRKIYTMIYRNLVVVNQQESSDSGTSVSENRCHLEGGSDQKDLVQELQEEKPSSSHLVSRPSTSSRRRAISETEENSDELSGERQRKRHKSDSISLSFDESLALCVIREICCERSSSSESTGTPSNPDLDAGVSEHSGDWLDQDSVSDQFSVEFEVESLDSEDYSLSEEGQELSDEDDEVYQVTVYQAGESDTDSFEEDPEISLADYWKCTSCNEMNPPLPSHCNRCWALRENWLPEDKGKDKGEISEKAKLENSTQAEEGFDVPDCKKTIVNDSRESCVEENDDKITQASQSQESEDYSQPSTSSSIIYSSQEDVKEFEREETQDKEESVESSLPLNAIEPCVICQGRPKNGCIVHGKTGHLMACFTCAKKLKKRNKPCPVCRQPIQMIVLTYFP
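Assay system: stable mammalian line carrying autodegrading MDM2–luciferase fusion reporter; Input: 2000 cells in each well; Compound dosing: single-point 5 µM; Schedule: 2 h compound exposure at 37 °C; Signal: SteadyLite luciferase luminescence after 15 min room-temperature reagent incubation; Evaluation: % luminescence enhancement versus blank-corrected plate control mean; Benchmarks: plate controls and plate blanks.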
* hit, by the source's call; i = inactive; / = no result given; + = active, no number.

SMILES	Dynein transport	Autophagy HCS	zVAD death inh	TNF necrop inh	MDM2 E3 inh
Cc1cc(N2CCN(C)CC2)ccc1NC(=O)c1cccc(S(=O)(=O)N2CCc3ccccc3C2)c1	-0.29	i	52	-14	-6
CCCCCCCN(C(=O)CCl)c1cccc(C)c1	-3	i	1	-12	-9
O=C1COc2ccc(N3C(=O)C=CC3=O)cc2N1	-4*	i	-2	0	-3
C=CCn1c(=NC(=O)c2ccc(S(=O)(=O)N3CCCc4ccccc43)cc2)sc2cc(S(N)(=O)=O)ccc21	-0.6	i	0	0	16
Fc1ccccc1CSCc1nc2ccccc2[nH]1	-1.4	+	17	5	3
O=C(CN1C(=O)S/C(=C\c2ccc(F)cc2)C1=O)Nc1cccc(S(=O)(=O)NCc2ccco2)c1	1.9	i	1	-3	15
CCc1ccccc1NC(=O)CSc1nc2n[nH]c(C)c2c(=N)n1-c1cccc(OC)c1	0.071	i	4	-9	4
CCc1nnc(NS(=O)(=O)c2ccc(N/C=C\C(=O)c3cccc4ccccc34)cc2)s1	2	i	3	2	-3
Cc1cccc(C(=O)N/C(=C\c2ccc(C)o2)C(=O)O)c1	0.35	/	1	-1	-11
Cc1[nH]n(C)c(=O)c1C(=O)c1c(-c2ccccc2Cl)noc1C	-1.5	/	0	-14	-10
O=C1CN(c2nc(-c3cccs3)nc3sc4c(c23)CCCC4)CCN1	0.43	+	46	-4	-9
COc1ccc(NC(=O)Nc2ccc(F)c(Cl)c2)cc1	-0.17	i	70	3	17
CN1/C(=C\C=C2/C(=O)Oc3ccccc3C2=O)C(C)(C)c2ccccc21	-2.1	+	1	2	/
O=C(CCl)NNC(=O)c1c(O)c2ccccc2[nH]c1=O	-0.56	/	0	-10	-10
CCOc1cc2c(cc1/C=C1/NC(=O)N(CC(=O)OC)C1=O)OCO2	0.42	i	3	1	-18
CCOc1cc(NC(=O)c2cnccn2)c(OCC)cc1NC(=O)c1cccc(F)c1	1.3	+	-1	0	-7
CC(C)OC(=O)/C(=C\c1cccnc1)NC(=O)c1ccccc1	-0.35	+	-1	-1	-52
Cn1nc(NC(=O)CC(C)(C)CC(=O)O)c2ccccc21	0.057	/	-1	5	-5
c1ccc(CN2CCN(c3nc(N4CCOCC4)c4ccccc4n3)CC2)cc1	0.18	+	1	-2	/
CCSc1nccc(-c2nn(-c3ccc(C)cc3)ccc2=O)n1	1.6	+	1	-7	-9
CC(C)=CCC/C(C)=C/CC(C)(C)CNCCN1CCNCC1	i	i	0	0	-29
N/C(=N\OC(=O)/C=C/c1ccccc1)c1ccccn1	0.29	i	0	-5	-43
CCN1/C(=C2\OC(=S)N(C)C2=O)Sc2ccccc21	0.68	+	1	-1	-14
Cc1ccnc(Sc2ccc([N+](=O)[O-])cc2[N+](=O)[O-])n1	-4.8*	i	2	-15	-8
COc1ccc(-c2nnn(CC(=O)N3CCN(c4ccccc4OC)CC3)n2)cc1	-0.71	+	0	-1	-5
SMILES	Dynein transport	Autophagy HCS	zVAD death inh	TNF necrop inh	MDM2 E3 inh
COC(=O)C(C(=O)Nc1nc2ccccc2s1)C1CCCC1 (stereo unspecified)	-0.69	i	13	3	-1
Cc1cc(NC(=O)c2ccccc2)nc2c1c(=O)oc1ccccc12	-0.46	i	0	1	-7
Cc1c(Cl)sn(-c2ccc(Cl)cc2)c1=O	-4.6*	i	13	-15	-14
CCN(CC)CCCNc1nc2cc(OC)c(OC)cc2c2nc(-c3ccccc3)nn12	5.6	+	-2	-4	-15
O=c1c2c(nc3n1CCCCC3)sc1c(O)c(Br)ccc12	-0.14	i	-1	1	-15
CC(=O)NC1CCN(C(=O)N2CCCC2)CC1	1.7	+	-1	0	-3
COc1cc(-c2nnc3n2N=C(c2ccccc2)CS3)cc(OC)c1OC	0.14	+	0	-15	-3
COc1ccccc1S(=O)(=O)CC(O)COc1ccc(C#N)cc1 (stereo unspecified)	0.68	i	1	0	-3
CCC(C)(C(=O)NC1CCCC1)N(Cc1cccs1)C(=O)c1ccc2c(c1)OCO2 (stereo unspecified)	-0.44	i	/	0	-1
O=C(CCS(=O)(=O)c1cccs1)N1CCCC1	-0.51	i	0	0	2
O=C(Nc1cccc2ccccc12)N1N=CCC1c1ccccc1 (stereo unspecified)	0.55	/	0	64*	-18
CC1CCCCN1S(=O)(=O)c1ccc(C(=O)Nc2sccc2C(N)=O)cc1 (stereo unspecified)	-0.25	+	11	0	-9
COc1ccc(CCNCC(=O)Nc2ccccc2C(F)(F)F)cc1	-0.72	i	1	1	10
CCOc1ccc(-n2c(N)c(-c3nc4ccccc4n3C)c3nc4ccccc4nc32)cc1	-0.2	+	1	-3	-14
Nc1nc2c(s1)CCc1c-2cnn1-c1ccccc1	-6*	i	3	-6	-19
NC(=O)C1(c2ccccc2)CCOCC1	-0.44	+	-1	3	1
Oc1[nH]c2ccccc2c1N=NC(=S)N1CCOCC1	0.95	/	50	-18	31*
CCOC(=O)C(C)Sc1ccc2nnc(CCNS(=O)(=O)c3ccccc3)n2n1 (stereo unspecified)	0.49	i	0	1	/
CC(=O)Nc1ccc(N=Cc2ccc[nH]2)cc1	0.0032	i	1	0	-6
O=C(CN1CCN(c2ccc(C(F)(F)F)cn2)CC1)NCc1ccc2c(c1)OCO2	1.3	/	1	-1	-17
c1ccc(COc2ccc(OCCCCN3CCCCC3)cc2)cc1	5.6	+	-1	-2	1
CC(C)(C)C(=O)/C=C/c1ccc(Oc2ccccc2)cc1	0.39	/	1	1	-1
O=c1[nH]c(=O)n([C@H]2C[C@H](O)[C@@H](CO)O2)cc1C(F)(F)F	-0.63	+	-1	-15	/
O=C(CSc1nc2c(sc3ccccc32)c(=O)n1CCc1ccccc1)NCc1ccco1	-0.055	+	-1	1	-12
